Converted amounts (≈) assume the structure as drawn.
Experiments:
Type in all cases: functional
Pasteurella multocida [1] = experiment: Minimum inhibitory concentration required to inhibit growth of Pasteurella multocida in vitro by microdilution method.
Summary of the method: (§1)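 Broth microdilution per NCCLS; E. coli 51A0150 (poultry lung) and P. multocida 59A0067 (turkey). Overnight BHI plate colonies suspended in saline to OD625 0.09 (0.5 McFarland), diluted 1:100 in BHI broth; final ~5×10^5 cfu/mL against 2-fold serial dilutions in BHI broth.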

Escherichia coli = experiment: In vitro minimum inhibitory concentration required to inhibit growth of Escherichia coli.; summary of the method: as §1
Pasteurella multocida [2] = experiment: Effective dose required to inhibit Pasteurella multocida infection model in mouse by subcutaneous administration
Summary of the method: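 Mice infected intranasally with P. multocida (respiratory disease model); drug given subcutaneously 0.5 h post-infection at 5–80 mg/kg. ED50 derived from number of surviving mice 4 days after infection.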

[3] = Pasteurella multocida, read-out: MIC
[4] = Pasteurella multocida, sc, read-out: ED50

Structure (SMILES)	MIC (Pasteurella multocida [1]; [3])	MIC (Escherichia coli; Escherichia coli)	ED50 (Pasteurella multocida [2]; [4])	MIC (Pasteurella multocida [1])	MIC (Escherichia coli)	ED50 (Pasteurella multocida [2])
CC[C@H]1OC(=O)[C@H](C)[C@@H](O[C@H]2C[C@@](C)(OC)[C@](O)(CNC3CC3)[C@H](C)O2)[C@H](C)[C@@H](O[C@@H]2O[C@H](C)C[C@H](N(C)C)[C@H]2O)[C@](C)(O)C[C@@H](C)CN[C@H](C)[C@@H](O)[C@]1(C)O	0.1 µg/mL (≈ 0.124 µM)	0.78 µg/mL (≈ 0.97 µM)	15 mg/kg	–	–	–
CC[C@H]1OC(=O)[C@H](C)[C@@H](O[C@H]2C[C@@](C)(OC)[C@@](O)(CN(C)C)[C@H](C)O2)[C@H](C)[C@@H](O[C@@H]2O[C@H](C)C[C@H](N(C)C)[C@H]2O)[C@](C)(O)C[C@@H](C)CN[C@H](C)[C@@H](O)[C@]1(C)O	< 0.1 µg/mL	0.39 µg/mL (≈ 0.492 µM)	9.9 mg/kg	–	–	–
CC[C@H]1OC(=O)[C@H](C)[C@@H](O[C@H]2C[C@@](C)(OC)[C@@](O)(CSCCO)[C@H](C)O2)[C@H](C)[C@@H](O[C@@H]2O[C@H](C)C[C@H](N(C)C)[C@H]2O)[C@](C)(O)C[C@@H](C)CN[C@H](C)[C@@H](O)[C@]1(C)O	0.2 µg/mL (≈ 0.242 µM)	1.56 µg/mL (≈ 1.89 µM)	51 mg/kg	–	–	–
CC[C@H]1OC(=O)[C@H](C)[C@@H](O[C@H]2C[C@@](C)(OC)[C@](O)(CSCCO)[C@H](C)O2)[C@H](C)[C@@H](O[C@@H]2O[C@H](C)C[C@H](N(C)C)[C@H]2O)[C@](C)(O)C[C@@H](C)CN[C@H](C)[C@@H](O)[C@]1(C)O	0.39 µg/mL (≈ 0.473 µM)	25 µg/mL (≈ 30.3 µM)	> 40 mg/kg	–	–	–
CC[C@H]1OC(=O)[C@H](C)[C@@H](O[C@H]2C[C@@](C)(OC)[C@@](O)(CN3CCCCC3)[C@H](C)O2)[C@H](C)[C@@H](O[C@@H]2O[C@H](C)C[C@H](N(C)C)[C@H]2O)[C@](C)(O)C[C@@H](C)CN[C@H](C)[C@@H](O)[C@]1(C)O	< 0.1 µg/mL	0.39 µg/mL (≈ 0.469 µM)	40 mg/kg	–	–	–
CC[C@H]1OC(=O)[C@H](C)[C@@H](O[C@H]2C[C@@](C)(OC)[C@@](O)(CN(C)CCO)[C@H](C)O2)[C@H](C)[C@@H](O[C@@H]2O[C@H](C)C[C@H](N(C)C)[C@H]2O)[C@](C)(O)C[C@@H](C)CN[C@H](C)[C@@H](O)[C@]1(C)O	0.1 µg/mL (≈ 0.122 µM)	1.56 µg/mL (≈ 1.9 µM)	12 mg/kg	–	–	–
CC[C@H]1OC(=O)[C@H](C)[C@@H](O[C@H]2C[C@@](C)(OC)[C@@](O)(CNC3CC3)[C@H](C)O2)[C@H](C)[C@@H](O[C@@H]2O[C@H](C)C[C@H](N(C)C)[C@H]2O)[C@](C)(O)C[C@@H](C)CN[C@H](C)[C@@H](O)[C@]1(C)O	0.05 µg/mL (≈ 0.0622 µM)	0.2 µg/mL (≈ 0.249 µM)	20 mg/kg	–	–	–
CCCNC[C@@]1(O)[C@H](C)O[C@@H](O[C@H]2[C@H](C)[C@@H](O[C@@H]3O[C@H](C)C[C@H](N(C)C)[C@H]3O)[C@](C)(O)C[C@@H](C)CN[C@H](C)[C@@H](O)[C@](C)(O)[C@@H](CC)OC(=O)[C@@H]2C)C[C@@]1(C)OC	0.1 µg/mL (≈ 0.124 µM)	0.39 µg/mL (≈ 0.484 µM)	12 mg/kg	–	–	–
CC[C@H]1OC(=O)[C@H](C)[C@@H](O[C@H]2C[C@@](C)(OC)[C@@](O)(Cn3ccnn3)[C@H](C)O2)[C@H](C)[C@@H](O[C@@H]2O[C@H](C)C[C@H](N(C)C)[C@H]2O)[C@](C)(O)C[C@@H](C)CN[C@H](C)[C@@H](O)[C@]1(C)O	0.05 µg/mL (≈ 0.0613 µM)	0.78 µg/mL (≈ 0.956 µM)	23 mg/kg	–	–	–
CCCCCCNC[C@@]1(O)[C@H](C)O[C@@H](OC2[C@@H](C)C(=O)O[C@H](CC)[C@@](C)(O)[C@H](O)[C@@H](C)NC[C@H](C)C[C@@](C)(O)[C@H](O[C@@H]3O[C@H](C)C[C@H](N(C)C)[C@H]3O)[C@H]2C)C[C@@]1(C)OC (some centres not stated)	0.2 µg/mL (≈ 0.236 µM)	0.78 µg/mL (≈ 0.92 µM)	> 80 mg/kg	–	–	–
CC[C@H]1OC(=O)[C@H](C)[C@@H](O[C@H]2C[C@@](C)(OC)[C@@](O)(CN3CCOCC3)[C@H](C)O2)[C@H](C)[C@@H](O[C@@H]2O[C@H](C)C[C@H](N(C)C)[C@H]2O)[C@](C)(O)C[C@@H](C)CN[C@H](C)[C@@H](O)[C@]1(C)O	0.2 µg/mL (≈ 0.24 µM)	3.13 µg/mL (≈ 3.75 µM)	49 mg/kg	–	–	–
CC[C@H]1OC(=O)[C@H](C)[C@@H](O[C@H]2C[C@@](C)(OC)[C@](O)(CNC(C)(C)C)[C@H](C)O2)[C@H](C)[C@@H](O[C@@H]2O[C@H](C)C[C@H](N(C)C)[C@H]2O)[C@](C)(O)C[C@@H](C)CN[C@H](C)[C@@H](O)[C@]1(C)O	0.05 µg/mL (≈ 0.061 µM)	0.39 µg/mL (≈ 0.476 µM)	9.6 mg/kg	–	–	–
CC[C@H]1OC(=O)[C@H](C)[C@@H](O[C@H]2C[C@@](C)(OC)[C@@](O)(CN)[C@H](C)O2)[C@H](C)[C@@H](O[C@@H]2O[C@H](C)C[C@H](N(C)C)[C@H]2O)[C@](C)(O)C[C@@H](C)CN[C@H](C)[C@@H](O)[C@]1(C)O	0.39 µg/mL (≈ 0.51 µM)	6.25 µg/mL (≈ 8.18 µM)	30 mg/kg	–	–	–
CC[C@H]1OC(=O)[C@H](C)[C@@H](O[C@H]2C[C@@](C)(OC)[C@](O)(CN3CCCCC3)[C@H](C)O2)[C@H](C)[C@@H](O[C@@H]2O[C@H](C)C[C@H](N(C)C)[C@H]2O)[C@](C)(O)C[C@@H](C)CN[C@H](C)[C@@H](O)[C@]1(C)O	0.05 µg/mL (≈ 0.0601 µM)	0.39 µg/mL (≈ 0.469 µM)	–	–	–	–
CC[C@H]1OC(=O)[C@H](C)[C@@H](O[C@H]2C[C@@](C)(OC)[C@](O)(CN(C)C)[C@H](C)O2)[C@H](C)[C@@H](O[C@@H]2O[C@H](C)C[C@H](N(C)C)[C@H]2O)[C@](C)(O)C[C@@H](C)CN[C@H](C)[C@@H](O)[C@]1(C)O	0.05 µg/mL (≈ 0.0631 µM)	0.39 µg/mL (≈ 0.492 µM)	5.9 mg/kg	–	–	–
CCCCNC[C@@]1(O)[C@H](C)O[C@@H](O[C@H]2[C@H](C)[C@@H](O[C@@H]3O[C@H](C)C[C@H](N(C)C)[C@H]3O)[C@](C)(O)C[C@@H](C)CN[C@H](C)[C@@H](O)[C@](C)(O)[C@@H](CC)OC(=O)[C@@H]2C)C[C@@]1(C)OC	< 0.1 µg/mL	0.39 µg/mL (≈ 0.476 µM)	23 mg/kg	–	–	–
CC[C@H]1OC(=O)[C@H](C)[C@@H](O[C@H]2C[C@@](C)(OC)[C@@](O)(Cn3ccnc3)[C@H](C)O2)[C@H](C)[C@@H](O[C@@H]2O[C@H](C)C[C@H](N(C)C)[C@H]2O)[C@](C)(O)C[C@@H](C)CN[C@H](C)[C@@H](O)[C@]1(C)O	0.2 µg/mL (≈ 0.245 µM)	3.13 µg/mL (≈ 3.84 µM)	20 mg/kg	–	–	–
CC[C@H]1OC(=O)[C@H](C)[C@@H](O[C@H]2C[C@@](C)(OC)[C@@](O)(CNCC(F)(F)F)[C@H](C)O2)[C@H](C)[C@@H](O[C@@H]2O[C@H](C)C[C@H](N(C)C)[C@H]2O)[C@](C)(O)C[C@@H](C)CN[C@H](C)[C@@H](O)[C@]1(C)O	< 0.1 µg/mL	1.56 µg/mL (≈ 1.84 µM)	46 mg/kg	–	–	–
CC[C@H]1OC(=O)[C@H](C)[C@@H](O[C@H]2C[C@@](C)(OC)[C@@](O)(CN(C)CC)[C@H](C)O2)[C@H](C)[C@@H](O[C@@H]2O[C@H](C)C[C@H](N(C)C)[C@H]2O)[C@](C)(O)C[C@@H](C)CN[C@H](C)[C@@H](O)[C@]1(C)O (stereo in doubt; 10g)	–	0.39 µg/mL (≈ 0.484 µM)	< 5 mg/kg	0.1 µg/mL (≈ 0.124 µM)	–	–
CCCCNC[C@]1(O)[C@H](C)O[C@@H](O[C@H]2[C@H](C)[C@@H](O[C@@H]3O[C@H](C)C[C@H](N(C)C)[C@H]3O)[C@](C)(O)C[C@@H](C)CN[C@H](C)[C@@H](O)[C@](C)(O)[C@@H](CC)OC(=O)[C@@H]2C)C[C@@]1(C)OC	0.1 µg/mL (≈ 0.122 µM)	0.78 µg/mL (≈ 0.951 µM)	17 mg/kg	–	–	–
CC[C@H]1OC(=O)[C@H](C)[C@@H](O[C@H]2C[C@@](C)(OC)[C@@](O)(CN(CCO)CCO)[C@H](C)O2)[C@H](C)[C@@H](O[C@@H]2O[C@H](C)C[C@H](N(C)C)[C@H]2O)[C@](C)(O)C[C@@H](C)CN[C@H](C)[C@@H](O)[C@]1(C)O	3.13 µg/mL (≈ 3.67 µM)	> 50 µg/mL	–	–	–	–
CC[C@H]1OC(=O)[C@H](C)[C@@H](O[C@H]2C[C@@](C)(OC)[C@@](O)(CN3CCCC3)[C@H](C)O2)[C@H](C)[C@@H](O[C@@H]2O[C@H](C)C[C@H](N(C)C)[C@H]2O)[C@](C)(O)C[C@@H](C)CN[C@H](C)[C@@H](O)[C@]1(C)O	50 µg/mL (≈ 61.1 µM)	0.2 µg/mL (≈ 0.244 µM)	7.3 mg/kg	–	–	–
CC[C@H]1OC(=O)[C@H](C)[C@@H](O[C@H]2C[C@@](C)(OC)[C@@](O)(CN(C)CC)[C@H](C)O2)[C@H](C)[C@@H](O[C@@H]2O[C@H](C)C[C@H](N(C)C)[C@H]2O)[C@](C)(O)C[C@@H](C)CN[C@H](C)[C@@H](O)[C@]1(C)O (stereo in doubt; 8i)	–	–	–	< 0.1 µg/mL	0.78 µg/mL (≈ 0.968 µM)	7.2 mg/kg
CC[C@H]1OC(=O)[C@H](C)[C@@H](O[C@H]2C[C@@](C)(OC)[C@@](O)(CN(C)C3CC3)[C@H](C)O2)[C@H](C)[C@@H](O[C@@H]2O[C@H](C)C[C@H](N(C)C)[C@H]2O)[C@](C)(O)C[C@@H](C)CN[C@H](C)[C@@H](O)[C@]1(C)O	0.1 µg/mL (≈ 0.122 µM)	0.78 µg/mL (≈ 0.953 µM)	17 mg/kg	–	–	–
CC[C@H]1OC(=O)[C@H](C)[C@@H](O[C@H]2C[C@@](C)(OC)[C@](O)(CN)[C@H](C)O2)[C@H](C)[C@@H](O[C@@H]2O[C@H](C)C[C@H](N(C)C)[C@H]2O)[C@](C)(O)C[C@@H](C)CN[C@H](C)[C@@H](O)[C@]1(C)O	0.39 µg/mL (≈ 0.51 µM)	6.25 µg/mL (≈ 8.18 µM)	–	–	–	–

— ChEMBL document CHEMBL1135354, “Synthesis and activity of a novel class of tribasic macrocyclic antibiotics: the triamilides” (2002)
